# Source: PubChem BioAssay AID623919 (The Scripps Research Institute Molecular Screening Center, 2012)
# Calls of active or inactive are those of the source.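 The calls were made as follows: active = recombination in E. coli crosses cut more than 4-fold against the solvent-only control; inactive = cut of 4-fold or less.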
# System: E. coli V66 Hfr conjugational recombination, colony counts
# Assay: RecBCD-driven recombination inhibition in E. coli, late-stage follow-up, counter-screen for AddAB inhibitor project, V66 E. coli, colony formation, powder samples, 100 µM (AID 623919)
# Details: at 100 µM; hits give high values
# Summary of the method: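 repeats = duplicate experiments | material = E. coli V66 recipient with Hfr donor | read-out basis = fold reduction in recombinant frequency versus DMSO, viability-adjusted | times = 1 h compound exposure plus 30 min mating | buffer or medium = LB broth | controls = DMSO-only culture | compound dosing = single 100 µM dose | technique = differential plating colony counts | also added = Hfr donor, 1:10 donor-to-recipient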
row,Structure (SMILES),fold reduction of recombination
1,CCn1cc(C(=O)O)c(=O)c2cnc(N3CCN(C(=O)Nc4ccccc4)CC3)nc21,1 (inactive)
2,CCn1cc(C(=O)O)c(=O)c2cc(F)c(N3CCN(C(=S)Nc4cccc(C(F)(F)F)c4)CC3)cc21,350
3,NC(=O)c1ccsc1NC(=O)COC(=O)c1ccc([N+](=O)[O-])o1,1.6 (inactive)
4,C=CCNC(=S)N1CCN(c2ncc3c(=O)c(C(=O)O)cn(CC)c3n2)CC1,1.5 (inactive)
5,CCn1cc(C(=O)O)c(=O)c2cnc(N3CCN(C(=S)NC4CC5CCC4C5)CC3)nc21 (stereo not drawn),1 (inactive)
6,CC1(C)Cc2c(sc(NC(=O)c3ccco3)c2C#N)CO1,2 (inactive)
7,Cc1ccc(C(=O)Nc2sc3c(c2C#N)CCC3)o1,2 (inactive)
8,O=C(OCC(=O)c1cccs1)c1ccc([N+](=O)[O-])o1,2.1 (inactive)
9,Cc1cccnc1NC(=O)c1ccc([N+](=O)[O-])o1,3 (inactive)
10,N#Cc1c(NC(=O)c2cccc(F)c2)sc2c1CCCC2,1 (inactive)
11,N#Cc1c(NC(=O)c2ccc([N+](=O)[O-])o2)sc2c1CCCC2,1 (inactive)
12,CCn1cc(C(=O)O)c(=O)c2cnc(N3CCN(C(=S)NC(C)c4ccccc4)CC3)nc21 (stereo not drawn),1.5 (inactive)
13,CCn1cc(C(=O)O)c(=O)c2cnc(N3CCN(C(=S)Nc4ccccc4OC)CC3)nc21,1.5 (inactive)
14,CCn1cc(C(=O)O)c(=O)c2cnc(N3CCN(C(=S)Nc4ccccc4Cl)CC3)nc21,1 (inactive)
15,N#Cc1c(NC(=O)c2ccccc2C(=O)O)sc2c1CCCC2,1 (inactive)
16,CCn1cc(C(=O)O)c(=O)c2cnc(N3CCN(C(=S)Nc4ccc(Cl)cc4)CC3)nc21,1 (inactive)
17,CCn1cc(C(=O)O)c(=O)c2cnc(N3CCN(C(=S)Nc4ccc(F)cc4)CC3)nc21,1 (inactive)
18,CCn1cc(C(=O)O)c(=O)c2cnc(N3CCN(C(=S)Nc4ccccc4F)CC3)nc21,2 (inactive)
19,O=C(NCc1cccnc1)c1ccc([N+](=O)[O-])o1,18.5
20,CCn1cc(C(=O)O)c(=O)c2cnc(N3CCN(C(=S)NC(=O)c4ccccc4Cl)CC3)nc21,2 (inactive)
21,CCn1cc(C(=O)O)c(=O)c2cnc(N3CCN(C(=S)NC(=O)c4cccc(C)c4)CC3)nc21,1 (inactive)
22,CCn1cc(C(=O)O)c(=O)c2cnc(N3CCN(C(=S)NC(=O)c4ccco4)CC3)nc21,1 (inactive)
23,CCn1cc(C(=O)O)c(=O)c2cnc(N3CCN(C(=S)Nc4ccc5c(c4)OCO5)CC3)nc21,1 (inactive)
24,N#Cc1c(NC(=O)c2ccc([N+](=O)[O-])o2)sc2c1CCC2,3 (inactive)

row,Structure (SMILES),fold reduction of recombination
1,O=C(Nc1ncccn1)c1ccc([N+](=O)[O-])o1,20
2,CCn1cc(C(=O)O)c(=O)c2cnc(N3CCNCC3)nc21,50
3,CCn1cc(C(=O)O)c(=O)c2cnc(N3CCN(C(=S)Nc4ccc5c(c4)OCCO5)CC3)nc21,1 (inactive)
4,Cc1ccc(C(=O)Nc2sc3c(c2C#N)CCCCC3)o1,3 (inactive)
5,CC1CCc2c(sc(NC(=O)c3ccc([N+](=O)[O-])o3)c2N)C1 (stereo not drawn),2 (inactive)
6,CC1CCc2c(sc(NC(=O)c3ccc([N+](=O)[O-])o3)c2C#N)C1 (stereo not drawn),2 (inactive)
7,CCn1cc(C(=O)O)c(=O)c2cnc(N3CCN(C(=S)NC)CC3)nc21,1 (inactive)
8,O=C(Nc1cccc(NC(=O)c2ccccc2Cl)c1)c1ccc([N+](=O)[O-])o1,2 (inactive)
9,N#Cc1c(NC(=O)c2ccccc2)sc2c1CCC2,1 (inactive)
10,C=CCn1c(Sc2ncc([N+](=O)[O-])s2)n[nH]c1=O,900
11,Cc1sc(NC(=O)c2ccc(Br)o2)c(C#N)c1C,1.5 (inactive)
12,O=C(Nc1ccc(N2CCOCC2)cc1)c1ccc([N+](=O)[O-])o1,2 (inactive)
13,CCn1cc(C(=O)O)c(=O)c2cnc(N3CCN(C(=S)Nc4ccccc4)CC3)nc21,1 (inactive)
14,N#Cc1c(NC(=O)c2ccc(-c3ccccc3[N+](=O)[O-])o2)sc2c1CCCC2,1 (inactive)
15,CCn1cc(C(=O)O)c(=O)c2cnc(N3CCN(C(=S)Nc4cccc(C(F)(F)F)c4)CC3)nc21,6
16,Nc1c(NC(=O)c2ccc([N+](=O)[O-])o2)sc2c1CCCC2,1 (inactive)
17,N#Cc1c(NC(=O)c2ccco2)sc2c1CCC2,1 (inactive)
18,CC(=O)Nc1ccc2nc(NC(=O)c3ccc([N+](=O)[O-])o3)sc2c1,2 (inactive)
19,CCn1cc(C(=O)O)c(=O)c2cnc(N3CCN(C(=S)NC(=O)c4cccnc4)CC3)nc21,1 (inactive)
20,N#Cc1c(NC(=O)C2CC=CCC2C(=O)O)sc2c1CCC2 (stereo not drawn),1 (inactive)
21,Cc1ccc2nc(/C(C#N)=C\c3ccc([N+](=O)[O-])o3)[nH]c2c1,3 (inactive)
22,CCn1cc(C(=O)O)c(=O)c2cnc(N3CCN(C(=S)Nc4ccccc4C)CC3)nc21,1 (inactive)
23,CCn1cc(C(=O)O)c(=O)c2cnc(N3CCN(C(=S)NCc4ccccc4)CC3)nc21,1 (inactive)
24,N#Cc1c(NC(=O)c2cnccn2)sc2c1CCCC2,1 (inactive)
